Screening data (PubChem BioAssay)
NLRP3 yeast inh: inhibitors of NALP3 inflammasome in yeast | inhibition, % at 10 µM | AID 2825 | Yeast reconstituted NLRP3/ASC/caspase-1, beta-gal luminescence, 24 h | 330,000 compounds, 0.39% hits;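 active = inhibition of 50% or more; inactive = inhibition below 50%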
UCH37 inh: inhibitors of human deubiquitinating enzyme UCH37; Q9Y5K5; purified proteasome/UCH37, Ub-AMC cleavage fluorescence; inhibition, % (test concentration not listed); 330,000 compounds, 0.33% hits; AID 588478;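 active = mean inhibition over replicate wells above about 20%, limit read from the data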
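assay system = human UCH37 enzyme supplied as purified proteasome complex | amount = proteasome at 0.15 nM in the dispensed enzyme solution | schedule = 30 min compound-proteasome preincubation then 25 min substrate reaction, room temperature | measured by = fluorescence, ex 355 nm, em 460 nm | benchmarks = no-proteasome wells (full inhibition) and compound-free wells (no inhibition)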
NALP1 inh: NALP1 inhibition. inhibition, % at 10 µM. 280,000 compounds, 0.61% hits. S. cerevisiae NALP1/ASC/caspase-1 growth, X-gal OD620, 72 h; in the data active = inhibition mostly above about 24%, no sharp cut-off; inactive = mostly below about 32%
Calb FLC: affects C. albicans growth with fluconazole | C. albicans CaCi-2 + fluconazole, Alamar Blue growth, 48 h | growth inhibition, % (test concentration not listed) | 300,000 compounds, 0.57% hits | AID 1979;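 active = growth inhibition above about 58% in most replicates, limit read from the data, passing the limit was not always enough; inconclusive = exactly half the replicates above a set limit; inactive = most replicates below a set limit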;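 note: all wells also contain fluconazole at 8 µg/ml as a sub-toxic cotreatment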
ATG4B inh: blocks human ATG4B protease cleavage of LC3 substrate | ATG4B cleavage of LC3-PLA2, NBD-HPC fluorescence, 1 h | inhibition, % at 8.33 µM | 340,000 compounds, 0.51% hits | AID 504462; in the data active = inhibition above about 40%
Target sequence (Q9Y4P1 whole entry, looked up): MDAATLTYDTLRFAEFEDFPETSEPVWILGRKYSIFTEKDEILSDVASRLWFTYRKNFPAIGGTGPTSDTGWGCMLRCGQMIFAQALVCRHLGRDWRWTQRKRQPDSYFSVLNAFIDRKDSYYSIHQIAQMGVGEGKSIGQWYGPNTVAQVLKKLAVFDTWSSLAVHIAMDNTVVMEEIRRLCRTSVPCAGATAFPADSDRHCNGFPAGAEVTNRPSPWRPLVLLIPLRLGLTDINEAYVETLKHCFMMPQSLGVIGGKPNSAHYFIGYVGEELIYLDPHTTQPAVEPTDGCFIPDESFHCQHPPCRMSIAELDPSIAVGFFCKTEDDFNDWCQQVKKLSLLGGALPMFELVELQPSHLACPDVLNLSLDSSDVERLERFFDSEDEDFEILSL
ALR inh: human ALR oxidase inhibition via reduced H2O2; purified ALR, DTT oxidation, H2O2 HRP-luminol luminescence; inhibition, % (concentration not given with the values); 290,000 compounds, 3.8% hits;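 active = mean replicate inhibition above about 79%, with every replicate also reaching it, limit read from the data; inconclusive = only one of the two criteria met; inactive = mean below limit and not every replicate reaching it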
Target sequence (P55789 whole entry, looked up): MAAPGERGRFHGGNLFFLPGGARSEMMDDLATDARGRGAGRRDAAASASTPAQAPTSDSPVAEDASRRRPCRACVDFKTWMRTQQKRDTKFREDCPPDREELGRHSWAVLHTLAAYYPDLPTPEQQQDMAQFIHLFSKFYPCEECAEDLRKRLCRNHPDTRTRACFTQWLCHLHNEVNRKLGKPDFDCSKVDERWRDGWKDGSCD
NALP3 yeast conf: NALP3 inhibition confirmation in yeast. shares compounds with NLRP3 yeast inh. yeast expressing human NALP3, luminescence. inhibition, % at 10 µM. 1,300 compounds, 81% hits. AID 435006; in the data active = inhibition above about 48%
Casp1-ASC yeast: active in yeast caspase-1-ASC counter-screen for NALP3 inhibitors. 1,000 compounds, 66% hits. yeast expressing Caspase-1-ASC, luminescence counter screen. shares compounds with NLRP3 yeast inh. inhibition, % at 10 µM
NALP3 yeast rt: yeast NALP3 inhibition, confirmed on retest; yeast expressing human NALP3, luminescence read-out; AID 488794; inhibition, % at 10 µM; 1,000 compounds, 53% hits; shares compounds with NLRP3 yeast inh
Each line names hits and unclear results; the compound was inactive in the other large screens (follow-up assays come after a bar, where shown). Rows were chosen to be rich in hits. Some 4.8% of all compounds tested hit in one or more screens of this group. Cut-off read from the data, not from the text of the source, unless noted: active = inhibition above about 50%; inactive = the rest.

COCCN=c1scc(-c2cc(OC)ccc2OC)n1N=Cc1c[nH]c2ccccc12	none (no result: NLRP3 yeast inh, NALP1 inh, Calb FLC, ATG4B inh, ALR inh)
COc1ccc(C(=O)CC(=O)Nc2ccc([N+](=O)[O-])cc2)cc1	NLRP3 yeast inh 67 | NALP3 yeast conf 75 | Casp1-ASC yeast 78 | NALP3 yeast rt 82
CC(=O)Nc1ccc(Nc2cc(C)c3ccccc3n2)cc1	none (no result: ALR inh)
CC(=NNC(=S)Nc1cccc(C)c1)c1ccco1	none (no result: NLRP3 yeast inh, NALP1 inh, Calb FLC, ATG4B inh, ALR inh)
CCc1cc2cc(C)ccc2nc1SCC(=O)NC1CCCC1	NLRP3 yeast inh 54 | NALP3 yeast conf 62 | Casp1-ASC yeast inactive | NALP3 yeast rt inactive
N#C/C(C(N)=O)=c1/ccc2c(c1)N1C3=C(CCCC3)CC3CCCCC31N=2 (configuration not stated)	NLRP3 yeast inh 57 (no result: UCH37 inh) | NALP3 yeast conf inactive
O=C(Cn1cncn1)NN=Cc1ccccc1O	none (no result: NLRP3 yeast inh, NALP1 inh, Calb FLC, ATG4B inh, ALR inh)
O=C(Nc1ccc(Nc2ccccc2)cc1)c1ccccc1F	NLRP3 yeast inh 52, ALR inh 99 | NALP3 yeast conf 68 | Casp1-ASC yeast 58 | NALP3 yeast rt 64
Cc1ccc(C(=O)CSc2ncnc3ccccc23)o1	NLRP3 yeast inh 54, ALR inh 99 (no result: Calb FLC) | NALP3 yeast conf 69 | Casp1-ASC yeast 73 | NALP3 yeast rt 58
CCOc1ccc(-c2c(C(=O)NN=Cc3ccc(C)o3)nnn2-c2nonc2N)cc1	none (no result: NLRP3 yeast inh, NALP1 inh, Calb FLC, ATG4B inh, ALR inh)
O=C(NCCc1ccccc1)c1cc(-c2ccccc2)c(N2CCOCC2)s1	none (no result: NALP1 inh)
COc1ccc(-n2c(SCC(=O)Nc3cc(C)on3)nc3c(c2=O)SCC3)cc1	none
CC1=CC2=NC(=O)/C(=C\c3cccn3CCOc3cccc(C)c3)C(=N)N2O1	NLRP3 yeast inh 60 | NALP3 yeast conf inactive
CCCCCC(=O)N1CCN(CCN=CC2=C(O)CC(c3ccc(OC)c(OC)c3)CC2=O)CC1 (configuration not stated)	NLRP3 yeast inh 58 | NALP3 yeast conf 66 | Casp1-ASC yeast inactive | NALP3 yeast rt inactive
Cc1cc(Nc2ccccc2)nc2cc(O)ccc12	NLRP3 yeast inh 70, NALP1 inh 52, ALR inh 96 | NALP3 yeast conf 82 | Casp1-ASC yeast 91 | NALP3 yeast rt 60
Nc1c(-c2ccccc2)cnn1-c1cccc(Cl)c1	NLRP3 yeast inh 50 | NALP3 yeast conf 76 | Casp1-ASC yeast 59 | NALP3 yeast rt 54
CCOc1cc(C=O)ccc1OCCSc1ccc(Cl)cc1	NLRP3 yeast inh 53 | NALP3 yeast conf 48 | Casp1-ASC yeast 58 | NALP3 yeast rt inactive
CCCCCCCCn1c2c(c(=N)c3ccccc31)CCC2	NLRP3 yeast inh 58, Calb FLC inconclusive (no result: ALR inh) | NALP3 yeast conf 73 | Casp1-ASC yeast inactive | NALP3 yeast rt 62
CCCCCCCCC(=O)N1CCN(c2cc3c(cc2F)c(=O)c(C(=O)O)cn3CC)CC1	NLRP3 yeast inh 57 | NALP3 yeast conf 52 | Casp1-ASC yeast inactive | NALP3 yeast rt inactive
CCC(=O)N1CCN(CCN=CC2=C(O)CC(c3ccc(OC)cc3)CC2=O)CC1 (configuration not stated)	NLRP3 yeast inh 53 | NALP3 yeast conf inactive
COc1cccc(-c2c(C(=O)NN=C(C)c3ccco3)nnn2-c2nonc2N)c1	none (no result: NLRP3 yeast inh, NALP1 inh, Calb FLC, ATG4B inh, ALR inh)
Clc1ccc(OCc2nnnn2-c2ccccc2)cc1	none (no result: ALR inh) | NALP3 yeast conf inactive
CCc1cccc(NC(=S)N2CCC(c3ccccc3)C2)c1 (configuration not stated)	NLRP3 yeast inh 52 | NALP3 yeast conf 56 | Casp1-ASC yeast 62 | NALP3 yeast rt inactive
Cc1ccc2nc(N/N=C\c3ccc([N+](=O)[O-])o3)nc(-c3ccccc3)c2c1	NLRP3 yeast inh 57 (no result: UCH37 inh) | NALP3 yeast conf inactive | Casp1-ASC yeast inactive | NALP3 yeast rt inactive
Cn1nnc(NC(=S)NC(=O)c2cccc3ccccc23)n1	NLRP3 yeast inh 56 (no result: UCH37 inh) | NALP3 yeast conf 64 | Casp1-ASC yeast 71 | NALP3 yeast rt 55
CCCCCCCCCn1c2c(c(=N)c3c1CCC3)CCCC2	NLRP3 yeast inh 68, Calb FLC 105 (no result: ALR inh) | NALP3 yeast conf 85 | Casp1-ASC yeast 54 | NALP3 yeast rt 70
CC1(C)CC(=O)C(C(c2ccc(F)cc2)C2C(=O)CC(C)(C)CC2=O)C(=O)C1	none
CCCCCC(=O)N1CCN(CCN=CC2=C(O)CC(c3ccc(OC)cc3)CC2=O)CC1 (configuration not stated)	NLRP3 yeast inh 55 | NALP3 yeast conf 72 | Casp1-ASC yeast inactive | NALP3 yeast rt inactive
O=C(Cc1ccc(Cl)cc1)N1CCc2ccccc2C1	NLRP3 yeast inh 53 (no result: NALP1 inh, ALR inh) | NALP3 yeast conf inactive
COc1cc(C=NNC(=O)Nc2cccc3nsnc23)cc(OC)c1OC	none (no result: NLRP3 yeast inh, NALP1 inh, Calb FLC, ATG4B inh, ALR inh)
Cc1c(C=NO)c2ccccn2c1C(=O)c1ccc(F)cc1	none (no result: NLRP3 yeast inh, NALP1 inh, Calb FLC, ATG4B inh, ALR inh)
CCNC(=S)Nc1ccc(Oc2ccccc2)cc1	none (no result: NALP1 inh)
Cc1cccc(C(=O)Nc2ccc(N3CCN(C(=O)c4ccco4)CC3)cc2)c1	none
O=C(Nc1nnc(SCc2ccccc2Cl)s1)C1COc2ccccc2O1 (configuration not stated)	none
COc1ccc(Nc2cc(C)c3ccc(O)cc3n2)cc1	NLRP3 yeast inh 76, NALP1 inh active, ALR inh 99 | NALP3 yeast conf 91
O=C1N/C(=N\S(=O)(=O)c2ccccc2)S/C1=C\c1cc([N+](=O)[O-])ccc1O	none (no result: UCH37 inh)
Oc1ccc(C=NNC(=S)Nc2cccnc2)c(O)c1	none (no result: NLRP3 yeast inh, NALP1 inh, Calb FLC, ATG4B inh, ALR inh)
COc1ccc(C(=O)NN/C(C)=C/C(=O)C(F)(F)C(F)(F)C(F)(F)F)cc1	NLRP3 yeast inh 57, Calb FLC 94 | NALP3 yeast conf 45 | Casp1-ASC yeast inactive | NALP3 yeast rt inactive
O=C(O)c1cc(NN=C2CC(c3ccccc3)Oc3ccccc32)ccc1Cl (configuration not stated)	none (no result: NLRP3 yeast inh, NALP1 inh, Calb FLC, ATG4B inh, ALR inh)
CC(CCc1ccccc1)=NNC(=O)C(=O)NC(C)c1ccccc1 (configuration not stated)	none (no result: NLRP3 yeast inh, NALP1 inh, Calb FLC, ATG4B inh, ALR inh)
CCOc1cc(C(=O)NN=C(C)Cc2ccc(OC)cc2)cc(OCC)c1OCC	none (no result: NLRP3 yeast inh, NALP1 inh, Calb FLC, ATG4B inh, ALR inh)
CCCN1C(=O)/C(=C/c2ccc(N3CCOCC3)cc2)NC1=S	none
O=C(/C=C/c1cccc(Cl)c1)c1nc2ccccc2[nH]1	NLRP3 yeast inh 92, Calb FLC 99 (no result: ALR inh) | NALP3 yeast conf 85 | Casp1-ASC yeast 99 | NALP3 yeast rt 93
CCCCn1c2c(c(=N)c3ccccc31)CCC2	none
Cc1c(/C=N/O)c2ccccn2c1C(=O)c1ccc(F)cc1	NLRP3 yeast inh 62 (no result: UCH37 inh) | NALP3 yeast conf 77 | Casp1-ASC yeast inactive | NALP3 yeast rt inactive
